Here are results for nine molecules from ChEMBL document CHEMBL3875203, “Small molecule mimics of DFTamP1, a database designed anti-Staphylococcal peptide” (Bioorg Med Chem, 2017).

Data set [1] deals with Staphylococcus aureus. Nature of the data set: Ratio of MIC for methicillin-resistant Staphylococcus aureus USA300 in presence of 100 mM NaCl to MIC for methicillin-resistant Staphylococcus aureus USA300 in absence of 100 mM NaCl. The data set is classed as functional. Summed up:
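Broth microdilution MIC against S. aureus USA300 in TSB with and without 100 mM NaCl. Inoculum 10⁶ CFU/mL exponential-phase cells, ~20 h at 37°C, OD630 read-out, no-growth endpoint. Ratio of MIC with salt to MIC without salt.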

In data set [2] the test system is Staphylococcus aureus. The experiment in a line: Antibacterial activity against Staphylococcus aureus USA400 after 20 hrs by microdilution method. The class given is functional. Conditions: USA400, 20 h. Summed up: (§1)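 Incubated ~20 h at 37°C, then read at 630 nm. MIC is the lowest concentration with no detectable growth. Daptomycin assays had 2 mM Ca²⁺ added to the medium. Repeated several times by different investigators.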
For orientation: In broth dilution the organism is exposed to a series of concentrations in liquid medium.

Data set [3] has as its system Staphylococcus aureus. The experiment in a line: Antibacterial activity against Staphylococcus aureus USA200 after 20 hrs by microdilution method. The data set is classed as functional. Conditions: USA200, 20 h. Summed up: as §1
Data set [4] relates to Staphylococcus aureus. The experiment in a line: Antibacterial activity against Staphylococcus aureus Mu50 after 20 hrs by microdilution method. To be noted: Mu50, 20 h. The class given is functional. A digest of the protocol: as §1
The test system of data set [5] is Staphylococcus aureus. Nature of the data set: Antibacterial activity against methicillin-resistant Staphylococcus aureus USA300 after 20 hrs by microdilution method. Conditions: USA300, 20 h. The class given is functional. A digest of the protocol:
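MIC = lowest concentration with no detectable growth. pH series run at pH 6.8, 7.4 and 8.0. Daptomycin wells carried 2 mM Ca²⁺. Repeated by different investigators on different dates.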

Data set [6] relates to Staphylococcus aureus. Nature of the data set: Antibacterial activity against Staphylococcus aureus Newman after 20 hrs by microdilution method. The data set is classed as functional. A digest of the protocol: as §1
Data set [7] has as its system Staphylococcus aureus. Nature of the data set: Antibacterial activity against Staphylococcus aureus UAMS-1 after 20 hrs by microdilution method. The data set is classed as functional. Conditions: UAMS-1, 20 h. Summed up: as §1
The next data set has as its system Pseudomonas aeruginosa. Nature of the data set: Antibacterial activity against Pseudomonas aeruginosa PAO1 after 20 hrs by microdilution method. The class given is functional. Conditions: PAO1, 20 h. A digest of the protocol:
as §1

Another data set concerns Escherichia coli. Nature of the data set: Antibacterial activity against Escherichia coli ATCC 25922 after 20 hrs by microdilution method. The data set is classed as functional. To be noted: ATCC 25922, 20 h. A digest of the protocol:
as §1

Data set [8] is described as follows: Therapeutic index, ratio of HC50 for human RBC to MIC for methicillin-resistant Staphylococcus aureus USA300. To be noted: human red blood cells, read-out: TI. Summed up:
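Supernatant hemoglobin read at 545 nm; 1% Triton X-100 = 100% lysis, untreated = 0%. HL50 divided by USA300 MIC gives the selectivity index.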

Data set [9] is described as follows: Retention time of the compound by HPLC method. The data set is classed as physicochemical.
For another data set, the system named is Klebsiella pneumoniae. Nature of the data set: Antibacterial activity against Klebsiella pneumoniae ATCC 13883 after 20 hrs by microdilution method. The data set is classed as functional. Conditions: ATCC 13883, 20 h. A digest of the protocol:
as §1

Data set [10] can be described thus: Hemolytic activity against human RBC after 1 hr. The data set is classed as ADME, cell-based, Erythrocyte. To be noted: human red blood cells. Summed up:
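Human red blood cells were washed three times in normal saline (800 g, 10 min) and made up as a 2% suspension. After centrifugation, supernatant absorbance was read at 545 nm. Lysis was set at 100% for 1% Triton X-100 and 0% for untreated cells; HL50 is the 50% hemolytic concentration.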

In general, MIC refers to the lowest concentration that inhibits growth of the organism. Low readings indicate a more susceptible organism, high ones a less susceptible organism. As for `CS(=O)(=O)O.CS(=O)(=O)O.Cn1cc(C2(c3cn(C)c4cc(C5=NCCN5)ccc34)CCCCC2)c2ccc(C3=NCCN3)cc21`, in the data set with Staphylococcus aureus [1], the Ratio entry is recorded as “<=2”. Moreover, the MIC is 12.5 µM in the data set with Staphylococcus aureus [2]; 25 µM with Staphylococcus aureus [3]; 25 µM in the data set on Staphylococcus aureus [4]; 12.5 to 25 µM against Staphylococcus aureus [5]; 12.5 µM with Staphylococcus aureus [6]; at least 25 µM against Staphylococcus aureus [7].

For orientation: HC50 means the concentration that lyses half of the red blood cells. A lower HC50 goes with more damage to red cells. For `CCC(CC)(c1c[nH]c2cc(C3=NCCN3)ccc12)c1c[nH]c2cc(C3=NCCN3)ccc12.CS(=O)(=O)O.CS(=O)(=O)O`, in the data set with Staphylococcus aureus [1], the Ratio entry is “<=2”. Besides, the MIC against Pseudomonas aeruginosa is over 50 µM; in the data set on Escherichia coli, over 50 µM; against Klebsiella pneumoniae, over 50 µM; against Staphylococcus aureus [5], 6.2 µM. Besides, in [8], the selectivity ratio is 48. The Retention_time in data set [9] was 11.015 min. This molecule also had an HC50 at 1 h in data set [10] of 300 µM.

Take `CS(=O)(=O)O.CS(=O)(=O)O.c1cc2c(Cc3c[nH]c4cc(C5=NCCN5)ccc34)c[nH]c2cc1C1=NCCN1`: the MIC is over 50 µM against Pseudomonas aeruginosa, over 50 µM against Escherichia coli, over 50 µM in the data set on Klebsiella pneumoniae and 50 µM against Staphylococcus aureus [5]. In data set [8], the selectivity ratio turned out to be 26. For the same molecule, the Retention_time in data set [9] is given as 9.215 min. For the same molecule, the HC50 at 1 h in data set [10] came out at 1300 µM.

In the case of `CS(=O)(=O)O.CS(=O)(=O)O.c1cc2c(C(c3c[nH]c4cc(C5=NCCN5)ccc34)C3CCCCC3)c[nH]c2cc1C1=NCCN1`, the MIC was over 50 µM in the data set on Pseudomonas aeruginosa, over 50 µM with Escherichia coli, over 50 µM in the data set on Klebsiella pneumoniae and 3.1 µM against Staphylococcus aureus [5]. Further, the selectivity ratio in data set [8] fell in the range of 7 to 14. Also, the Retention_time in data set [9] was found to be 11.832 min. In [10], this molecule showed an HC50 at 1 h of 20 to 40 µM.

Turning to `CS(=O)(=O)O.CS(=O)(=O)O.c1ccc(C(c2c[nH]c3cc(C4=NCCN4)ccc23)c2c[nH]c3cc(C4=NCCN4)ccc23)cc1`, the MIC is over 50 µM in the data set on Pseudomonas aeruginosa, over 50 µM with Escherichia coli, over 50 µM with Klebsiella pneumoniae and 25 µM in the data set on Staphylococcus aureus [5]. The selectivity ratio in data set [8] is 24. The Retention_time in [9] is 10.643 min. This molecule also returned an HC50 at 1 h in [10] of 600 µM.

In the case of `Cl.Clc1cccc(Cl)c1C(c1c[nH]c2ccc(C3=NCCN3)cc12)c1c[nH]c2ccc(C3=NCCN3)cc12`, the MIC in the data set with Pseudomonas aeruginosa is over 50 µM; in the data set on Escherichia coli, over 50 µM; against Klebsiella pneumoniae, over 50 µM; against Staphylococcus aureus [5], 12.5 µM. For the same molecule, the selectivity ratio in data set [8] was over 48. This molecule also yielded a Retention_time in data set [9] of 10.537 min. The HC50 at 1 h in [10] was over 600 µM.

Consider `CC(C)(c1c[nH]c2cc(C3=NCCN3)ccc12)c1c[nH]c2cc(C3=NCCN3)ccc12.CS(=O)(=O)O.CS(=O)(=O)O`, for which the MIC against Pseudomonas aeruginosa is over 50 µM; in the data set with Escherichia coli, over 50 µM; with Klebsiella pneumoniae, over 50 µM; with Staphylococcus aureus [5], 25 µM. The selectivity ratio in [8] is 33. The molecule further yielded a Retention_time in [9] of 10.005 min. In [10], this molecule displayed an HC50 at 1 h of over 830 µM.

Regarding `CS(=O)(=O)O.CS(=O)(=O)O.NCc1ccc2c(C3(c4c[nH]c5cc(CN)ccc45)CCCCC3)c[nH]c2c1`, the MIC is over 50 µM in the data set with Pseudomonas aeruginosa, over 50 µM against Escherichia coli, over 50 µM in the data set with Klebsiella pneumoniae and 6.2 to 12.5 µM against Staphylococcus aureus [5]. For the same molecule, in data set [8], the selectivity ratio fell in the range of 12 to 24. In data set [9], this molecule gave a Retention_time of 10.788 min. In data set [10], this molecule registered an HC50 at 1 h of 75 to 150 µM.

With `CS(=O)(=O)O.CS(=O)(=O)O.Clc1ccc(C(c2c[nH]c3cc(C4=NCCN4)ccc23)c2c[nH]c3cc(C4=NCCN4)ccc23)c(Cl)c1`, the MIC in the data set with Pseudomonas aeruginosa is 25 to 50 µM; with Escherichia coli, 12.5 µM; with Klebsiella pneumoniae, over 50 µM; against Staphylococcus aureus [5] it was 3.1 to 6.2 µM. Moreover, the selectivity ratio in [8] is 12. The molecule also showed a Retention_time in [9] of 11.924 min. Besides, in data set [10], the HC50 at 1 h is 40 µM.
